In data set [1] the target is T1, Transient receptor potential cation channel subfamily M member 8 (Rattus norvegicus, UniProt Q8R455). The data set is described as follows: Antagonist activity at rat TRPM8 expressed in HEK293 cells assessed as reduction in menthol-induced calcium flux incubated for 60 mins by Fluo-4 NW-dye based fluorimetric assay. It counts as cell-based. The method, boiled down:
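HEK293 cells stably expressing rat TRPM8, seeded 2 days ahead, loaded with Fluo-4 NW containing 2.5 mM probenecid; compounds in DMSO, 60 min at 37 °C in darkness. Four baseline cycles, 100 μM menthol stimulation, 15 further cycles read (ex 485/em 535 nm). Normalized to menthol + 10 μM AMTB coexposure; DMSO controls.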

For data set [2], the target named is Transient receptor potential cation channel subfamily V member 1 (Mus musculus) (UniProt Q704Y3). The data set is described as follows: Antagonist activity at mouse TRPV1 expressed in human SH-SY5Y cells assessed as inhibition of capsaicin induced calcium influx at 0.001 to 100 uM incubated for 60 mins by Fluo-4 NW-dye based fluorimetric assay. Format: cell-based. Summed up:
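SH-SY5Y cells stably expressing mouse TRPV1, seeded 2 days before, loaded with Fluo-4 NW plus 2.5 mM probenecid; compounds in DMSO added, 60 min at 37 °C in darkness. Four baseline cycles, then 10 μM capsaicin, recorded 15 more cycles (ex 485/em 535 nm). Signal normalized to capsaicin + 10 μM ruthenium red coexposure.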

For data set [3], the target named is Transient receptor potential cation channel subfamily M member 8 (Rattus norvegicus) (UniProt Q8R455). The data set can be described thus: Antagonist activity at rat TRPM8 expressed in HEK293 cells at 500 nM assessed as reduction in menthol-induced channel currents by whole cell patch clamp method. It counts as cell-based. The method, boiled down: (§1)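 HEK293 cells transiently transfected with rat TRPM8 cDNA plus EGFP marker, recorded 24 h later by whole-cell patch clamp on EGFP-positive cells (3–5 MΩ pipettes). Extracellular (mM): 138 NaCl, 5.4 KCl, 2 CaCl2, 1 MgCl2, 10 glucose, 10 HEPES, pH 7.4. Currents evoked by 500 μM menthol, read at +80 and −80 mV; compound added during menthol exposure.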
A general note: The patch-clamp technique gives a direct electrical read-out from membranes.

Data set [4] shares this target. The data set can be described thus: Reversible antagonist activity at rat TRPM8 expressed in HEK293 cells at 500 nM assessed as reduction in menthol-induced channel currents measured after drug wash out by whole cell patch clamp method. Format: cell-based. Summed up:
as §1

In data set [5] the target is T1, Transient receptor potential cation channel subfamily M member 8. The data set is described as follows: (§2) Antagonist activity at rat TRPM8 expressed in HEK293 cells assessed as reduction in menthol-induced channel currents by whole cell patch clamp method. Format: cell-based. The method, boiled down: (§3)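 HEK293 cells grown in DMEM/10% FBS, plated on poly-L-lysine coverslips, transiently transfected 24 h later with rat TRPM8 cDNA (3.6 μg) plus EGFP marker (total cDNA 4 μg). Whole-cell recordings 24 h post-transfection on EGFP-positive cells, 3–5 MΩ pipettes. Extracellular solution (mM): 138 NaCl, 5.4 KCl, 2 CaCl2, 1 MgCl2, 10 glucose, 10 HEPES, pH 7.4. Currents evoked by 500 μM menthol, monitored at +80 and −80 mV.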

Data set [6] has as its target Transient receptor potential cation channel subfamily M member 8 (Rattus norvegicus) (UniProt Q8R455). The description is as §2. It counts as cell-based. The method, boiled down:
as §3

Data set [7] in a line: Apparent permeability of the compound in 0.01 M phosphate buffer at pH 7.4 at 0.5 mM after 24 hrs by PAMPA. It counts as ADME. The method, boiled down: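 Donor at 0.5 mM, diluted from 10 mM DMSO stock into 0.01 M phosphate buffer pH 7.4. Filter coated with 1% phosphatidylcholine in dodecane; acceptor is 5% DMSO in phosphate buffer. Incubated 24 h at room temperature with gentle shaking. Acceptor analysed by HPLC-UV at 220 nm against no-membrane references. Papp from Faller-modified Sugano equation; triplicate, with propranolol and furosemide as references.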
For orientation: PAMPA measures passive passage across an artificial lipid membrane.

Data set [8] has as its system Mus musculus. The data set can be described thus: Antinociceptive activity in C57Bl/6J mouse assessed as inhibition of icilin induced wet-dog shakes at 25 mg/kg, sc pretreated 1 hr before icillin addition and measured after 30 mins by wet-dog shakes assay. Format: functional, organism-based. Summed up:
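Male C57 mice, 5 weeks, ~30 g, acclimatized 30 min on two consecutive days. Gabapentin in saline, 25 mg/kg s.c. 60 min before icilin (10 mg/kg i.p. in 20% DMSO/1% Tween 80). Wet-dog shakes counted over 30 min; mean ± SEM, n = 6; two-way ANOVA with Bonferroni.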

Data set [9] concerns the target Transient receptor potential cation channel subfamily M member 8 (Homo sapiens, UniProt Q7Z2W7). The data set can be described thus: Antagonist activity at TRPM8 (unknown origin) assessed as reduction in menthol-induced calcium influx. The method, boiled down:
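HEK293 cells stably expressing rat TRPM8, seeded 2 days ahead, loaded with Fluo-4 NW plus 2.5 mM probenecid. Compounds in DMSO preincubated 60 min at 37 °C in the dark. Four baseline cycles, then stimulation with 100 μM menthol and 15 further read cycles (ex 485, em 535 nm). Signal normalized to menthol + 10 μM AMTB coexposure. DMSO vehicle controls.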

The target in data set [10] is Transient receptor potential cation channel subfamily M member 8 (Rattus norvegicus) (UniProt Q8R455). The data set can be described thus: Reversible antagonist activity at rat TRPM8 expressed in HEK293 cells at 100 nM assessed as reduction in menthol-induced channel currents measured after drug wash out by whole cell patch clamp method. It counts as cell-based.
The subject of data set [11] is Mus musculus. The data set is described as follows: Antinociceptive activity in C57Bl/6J mouse assessed as inhibition of icilin induced wet-dog shakes at 30 mg/kg, sc pretreated 30 mins before icillin addition and measured after 30 mins by wet-dog shakes assay. Format: functional. The method, boiled down:
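Male C57 mice, 5 weeks, ~30 g, acclimatized 30 min on two consecutive days. Compound (DMSO stock diluted in saline) given s.c. at 1, 10 or 30 mg/kg 30 min before icilin 10 mg/kg i.p. (20% DMSO/1% Tween 80). Wet-dog shakes counted over 30 min; mean ± SEM, n = 6; two-way ANOVA, Bonferroni.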

The test system of data set [12] is Mus musculus. The data set is described as follows: Antinociceptive activity in sc dosed C57/BL6 mouse assessed as inhibition of oxaliplatin induced cold allodynia administered as single dose injected into plantar surface of right hind paw on day 7 post oxaliplatin treatment and measured after 15 to 30 mins by acetone drop method. It counts as functional, organism-based. Summed up: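 Male C57 mice, 5 weeks, ~30 g. Oxaliplatin 6 mg/kg given on days 1, 3 and 5, with saline and 5% mannitol i.p.; tested on day 7. Antagonist stock in DMSO, diluted in saline, 0.1–1 μg injected in 25 μL into the plantar surface of the right hind paw. Acetone drop test after ~30 min habituation; paw sampled twice (~5 min apart) and averaged.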

The target of data set [13] is Transient receptor potential cation channel subfamily M member 8 (Rattus norvegicus) (UniProt Q8R455). The data set can be described thus: Antagonist activity at rat TRPM8 expressed in HEK293 cells at 100 nM assessed as reduction in menthol-induced channel currents by whole cell patch clamp method. It counts as cell-based.
Data set [14] in a line: Chemical stability of compound in phosphate buffer at pH 7.4 after 15 to 60 mins by HPLC analysis. It counts as physicochemical. The method, boiled down: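 DMSO stock (10 mg/mL) diluted 1:100 in phosphate buffer and stirred at 37 °C. At 15, 30 and 60 min, extracted with dichloromethane (1:1), dried under nitrogen, reconstituted in methanol and filtered. Analysed by C18 HPLC with a 0.1% TFA water/acetonitrile gradient (5–90% B over 7 min), 0.5 mL/min, 220 nm detection. Triplicate.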

Data set [15] is described as follows: Drug metabolism in mouse serum assessed as (S)-2-(Dibenzylamino)-3-(1H-indol-3-yl)propanoic Acid formation after 15 to 60 mins by HPLC analysis. Format: ADME, cell-free. The method, boiled down:
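DMSO stock diluted 1:1000 in mouse serum (from retro-orbital blood) and stirred at 37 °C. Samples taken at 15, 30 and 60 min, extracted with dichloromethane, then analysed by C18 HPLC (0.1% TFA water/acetonitrile gradient, 220 nm) for parent and acid metabolite. Blank serum checked for interfering peaks; acetylsalicylic acid used to verify hydrolytic activity. Triplicate.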

Data set [16] deals with Mus musculus. The data set is described as follows: Antinociceptive activity in sc dosed C57Bl/6J mouse assessed as inhibition of icilin induced wet-dog shakes pretreated 30 mins before icillin addition and measured after 30 mins by wet-dog shakes assay. It counts as functional, organism-based. The method, boiled down: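 Male C57 mice, 5 weeks, ~30 g, acclimatized 30 min on two consecutive days. Compound (1, 10, 30 mg/kg; DMSO stock diluted in saline) or vehicle given s.c. 30 min before icilin 10 mg/kg i.p. (in 20% DMSO/1% Tween 80 in water). Gabapentin 25 mg/kg s.c. given 60 min before icilin. Wet-dog shakes counted over 30 min. Mean ± SEM, n = 6; two-way ANOVA with Bonferroni test.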

Structures are written as SMILES. The source made the active and inactive calls. No cut-off for these calls is given here.

T1 sequence (Q8R455 whole entry): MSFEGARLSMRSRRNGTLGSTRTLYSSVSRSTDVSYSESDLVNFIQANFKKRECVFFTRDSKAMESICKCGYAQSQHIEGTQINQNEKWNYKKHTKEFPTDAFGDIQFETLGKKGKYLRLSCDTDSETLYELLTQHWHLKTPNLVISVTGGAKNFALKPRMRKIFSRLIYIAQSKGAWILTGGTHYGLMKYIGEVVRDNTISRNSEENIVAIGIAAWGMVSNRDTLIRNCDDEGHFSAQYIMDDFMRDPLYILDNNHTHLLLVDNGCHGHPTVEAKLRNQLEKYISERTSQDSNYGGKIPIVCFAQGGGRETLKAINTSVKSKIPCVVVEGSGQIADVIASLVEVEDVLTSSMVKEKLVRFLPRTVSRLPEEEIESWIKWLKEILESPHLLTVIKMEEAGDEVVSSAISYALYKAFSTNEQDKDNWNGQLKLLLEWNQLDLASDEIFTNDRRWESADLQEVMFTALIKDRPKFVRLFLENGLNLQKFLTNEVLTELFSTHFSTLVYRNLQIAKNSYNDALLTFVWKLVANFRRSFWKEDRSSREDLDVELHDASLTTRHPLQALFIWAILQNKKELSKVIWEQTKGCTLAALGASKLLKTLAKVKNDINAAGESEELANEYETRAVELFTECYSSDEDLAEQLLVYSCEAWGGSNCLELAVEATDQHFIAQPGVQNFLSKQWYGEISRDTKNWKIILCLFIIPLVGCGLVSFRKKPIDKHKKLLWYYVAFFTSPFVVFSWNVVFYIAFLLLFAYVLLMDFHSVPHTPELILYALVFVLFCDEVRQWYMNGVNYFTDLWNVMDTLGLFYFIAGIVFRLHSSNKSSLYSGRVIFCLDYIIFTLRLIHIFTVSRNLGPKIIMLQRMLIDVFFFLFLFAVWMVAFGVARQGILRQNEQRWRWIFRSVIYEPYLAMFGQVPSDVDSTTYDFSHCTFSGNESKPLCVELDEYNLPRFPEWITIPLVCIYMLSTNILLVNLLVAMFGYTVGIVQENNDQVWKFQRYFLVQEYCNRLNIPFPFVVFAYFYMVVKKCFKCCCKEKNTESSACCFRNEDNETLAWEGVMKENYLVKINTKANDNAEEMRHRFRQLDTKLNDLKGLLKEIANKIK
Sequence of Transient receptor potential cation channel subfamily M member 8 (Rattus norvegicus) (Q8R455 whole entry, looked up): as the sequence (Q8R455 whole entry) above
Sequence of Transient receptor potential cation channel subfamily V member 1 (Mus musculus) (Q704Y3 whole entry): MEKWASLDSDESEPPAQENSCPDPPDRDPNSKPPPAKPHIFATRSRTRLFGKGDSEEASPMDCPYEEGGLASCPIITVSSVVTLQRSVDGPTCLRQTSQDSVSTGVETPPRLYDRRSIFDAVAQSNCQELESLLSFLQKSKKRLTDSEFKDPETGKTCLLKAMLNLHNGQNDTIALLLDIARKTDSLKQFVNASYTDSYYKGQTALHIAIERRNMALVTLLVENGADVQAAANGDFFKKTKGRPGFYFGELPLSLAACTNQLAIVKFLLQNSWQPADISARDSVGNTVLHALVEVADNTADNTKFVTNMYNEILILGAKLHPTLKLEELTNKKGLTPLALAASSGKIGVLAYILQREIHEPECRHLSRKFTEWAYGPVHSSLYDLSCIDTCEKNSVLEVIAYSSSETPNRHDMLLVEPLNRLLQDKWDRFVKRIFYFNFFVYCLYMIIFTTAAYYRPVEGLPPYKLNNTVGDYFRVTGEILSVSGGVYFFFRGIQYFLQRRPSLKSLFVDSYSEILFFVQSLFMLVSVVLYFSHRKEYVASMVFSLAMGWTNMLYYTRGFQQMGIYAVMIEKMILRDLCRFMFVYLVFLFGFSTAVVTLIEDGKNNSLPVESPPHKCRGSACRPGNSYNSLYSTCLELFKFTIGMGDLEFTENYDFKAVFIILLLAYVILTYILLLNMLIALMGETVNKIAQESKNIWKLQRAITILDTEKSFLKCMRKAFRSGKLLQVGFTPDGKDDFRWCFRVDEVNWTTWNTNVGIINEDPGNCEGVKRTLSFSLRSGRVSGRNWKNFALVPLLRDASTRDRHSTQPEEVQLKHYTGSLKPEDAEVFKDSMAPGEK
Sequence of Transient receptor potential cation channel subfamily M member 8 (Homo sapiens, UniProt Q7Z2W7) (Q7Z2W7 whole entry): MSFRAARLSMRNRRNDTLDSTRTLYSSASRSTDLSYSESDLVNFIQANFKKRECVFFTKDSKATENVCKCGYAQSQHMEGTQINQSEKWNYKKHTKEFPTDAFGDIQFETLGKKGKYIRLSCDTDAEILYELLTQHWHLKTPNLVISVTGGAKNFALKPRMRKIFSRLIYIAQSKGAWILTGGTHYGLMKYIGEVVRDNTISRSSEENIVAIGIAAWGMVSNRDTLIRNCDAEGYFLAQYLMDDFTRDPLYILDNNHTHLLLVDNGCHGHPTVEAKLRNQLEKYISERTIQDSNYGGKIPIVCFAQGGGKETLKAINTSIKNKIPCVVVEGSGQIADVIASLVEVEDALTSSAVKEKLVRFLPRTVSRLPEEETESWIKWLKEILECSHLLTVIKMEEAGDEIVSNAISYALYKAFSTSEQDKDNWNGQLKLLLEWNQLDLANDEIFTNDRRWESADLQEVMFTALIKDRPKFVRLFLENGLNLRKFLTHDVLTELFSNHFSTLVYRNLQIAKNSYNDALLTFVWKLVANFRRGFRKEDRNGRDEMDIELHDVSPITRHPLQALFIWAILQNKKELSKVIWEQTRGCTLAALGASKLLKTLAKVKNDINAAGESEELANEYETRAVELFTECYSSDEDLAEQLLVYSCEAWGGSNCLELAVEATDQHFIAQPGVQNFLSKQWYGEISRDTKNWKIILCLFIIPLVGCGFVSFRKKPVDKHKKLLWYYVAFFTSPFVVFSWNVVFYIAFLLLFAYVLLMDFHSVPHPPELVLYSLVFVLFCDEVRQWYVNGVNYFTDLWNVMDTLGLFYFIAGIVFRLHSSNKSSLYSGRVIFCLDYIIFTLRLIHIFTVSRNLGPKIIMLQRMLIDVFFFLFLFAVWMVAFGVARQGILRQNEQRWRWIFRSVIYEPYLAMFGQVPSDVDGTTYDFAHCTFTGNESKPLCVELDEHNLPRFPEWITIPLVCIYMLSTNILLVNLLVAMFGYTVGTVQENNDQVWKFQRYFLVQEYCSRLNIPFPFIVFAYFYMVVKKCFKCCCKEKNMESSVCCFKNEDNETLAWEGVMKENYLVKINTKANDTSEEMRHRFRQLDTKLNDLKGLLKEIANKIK

For orientation: IC50 means the concentration at which inhibition is half-maximal. On to `Cn1cc(CCN(Cc2ccccc2)Cc2ccccc2)c2ccccc21`, for which, in data set [1], the IC50 was found to be 3.3 µM.

For the compound `c1ccc(CN(CCc2c[nH]c3ccccc23)CC2CCCCC2)cc1`, the inhibition result in data set [2] was “inactive”. The inhibition result in data set [3] and in [4] was “Active” each time. The IC50 in [1] was 0.6 µM; in data set [5], 0.0035 µM. For the same compound, the inhibition result in data set [6] was “Dose-dependent effect”.

The Papp is a coefficient for how fast a substance crosses the barrier. Regarding `O=C(O)[C@H](Cc1c[nH]c2ccccc12)N(Cc1ccccc1)Cc1ccccc1`, the Papp at 24 h, 500 µM in data set [7] came to 31.7 nm/s. In addition, in data set [1], the half-inhibitory concentration (IC50) turned out to be 8.2 µM.

`O=[N+]([O-])c1ccc(CN(CCc2c[nH]c3ccccc23)Cc2ccccc2)cc1`: in data set [1], the IC50 came out at 3 µM.

With `O=[N+]([O-])c1ccc(CN2CCc3c([nH]c4ccccc34)C2c2ccccc2)cc1` (racemic), in data set [1], the IC50 stood at 3.3 µM.

Consider `NCC1(CC(=O)O)CCCCC1`, for which, in the data set with Mus musculus [8], the inhibition entry is “Active”.

For `CC(C)(C)c1ccc(NC(=O)N2CCN(c3ncccc3Cl)CC2)cc1`, in data set [9], the IC50 was 0.475 µM.

On to `c1cc2c3c(cccc3c1)CN(CCc1c[nH]c3ccccc13)C2`, for which, in [1], the IC50 was found to be 11.8 µM.

As to `O=C(CN1CCc2c([nH]c3ccccc23)C1c1ccccc1)c1ccccc1` (racemic), the IC50 in data set [1] is 1.6 µM.

Consider `O=C(O)c1ccc(CN2CCc3c([nH]c4ccccc34)C2c2ccccc2)cc1` (racemic), for which the half-maximal inhibitory concentration (IC50) in [1] is more than 100 µM.

In the case of `c1ccc(CN(CCc2c[nH]c3ccccc23)Cc2ccccc2)cc1`, the half-maximal inhibitory concentration (IC50) in data set [1] was 3.2 µM.

Usually inhibition in vivo stands for the change of the read-out against control, counted positive when it falls. Regarding `COC(=O)[C@H](Cc1c[nH]c2ccccc12)N(Cc1ccccc1)Cc1ccccc1`, the inhibition result in [2] is “inactive”. The inhibition result in data set [10] and in [13] was “Active” throughout. In addition, the apparent permeability coefficient (Papp) at 24 h, 500 µM in data set [7] amounted to 9.7 nm/s. Also, the inhibition in vivo at 30 mg/kg in the data set on Mus musculus [11] came out at 63%. In addition, the inhibition entry (in the data set on Mus musculus [12]; in data set [6]; with Mus musculus [16]) was “Dose-dependent effect” in each case. Moreover, the figures for the IC50 in data set [1] and in data set [5] were 0.04 µM and 0.0002 µM, respectively. For the same compound, the Stability entry in data set [14] was “Stable”. For the same compound, the Drug metabolism result in data set [15] is recorded as “Metabolite_Detected”.

As to `Cc1cccc(COc2ccccc2C(=O)N(CCCN)Cc2cccs2)c1`, in [1], the half-maximal inhibitory concentration (IC50) turned out to be 6.5 µM.

For `O=[N+]([O-])c1ccc(Sc2[nH]c3ccccc3c2CCN(Cc2ccccc2)Cc2ccccc2)c([N+](=O)[O-])c1`, the IC50 in [1] amounted to 2.2 µM.

On to `c1ccc(COc2ccc3[nH]cc(CCN(Cc4ccccc4)Cc4ccccc4)c3c2)cc1`, for which the IC50 in [1] stood at 1.9 µM.

In the case of `COC(=O)[C@@H](Cc1c[nH]c2ccccc12)N(Cc1ccccc1)Cc1ccccc1`, in data set [5], the IC50 worked out at 0.865 µM.

These data come from ChEMBL document CHEMBL4251754, “Identification of a Potent Tryptophan-Based TRPM8 Antagonist With in Vivo Analgesic Activity” (J Med Chem, 2018).
